Assay results as given in ChEMBL document CHEMBL1123812, “Pyrroloisoquinoline antidepressants. 2. In-depth exploration of structure-activity relationships” (J Med Chem, 1987).
pKi: −log10 of the molar value.

What was measured:
[1] = target: Adrenergic receptor alpha-2 (Rattus norvegicus) (UniProt P22086+P19328+P22909); assay: Binding affinity towards alpha-2 adrenergic receptor at 1.0 uM concentration; type: protein assay
[2] = target: Muscarinic acetylcholine receptor (Rattus norvegicus) (UniProt P08482+P08483+P08485+P08911+P10980); assay: Binding affinity towards Muscarinic acetylcholine receptor at 1.0 uM concentration; type: protein assay
Rattus norvegicus = species on record: Rattus norvegicus; assay: Inhibition of GABA uptake at 1 uM concentration.; type: functional
[3] = target: D(1A) dopamine receptor (Rattus norvegicus) (UniProt P18901); assay: Binding affinity towards Dopamine receptor D1 at 1.0 uM concentration
Sequence of D(1A) dopamine receptor (Rattus norvegicus) (P18901 whole entry): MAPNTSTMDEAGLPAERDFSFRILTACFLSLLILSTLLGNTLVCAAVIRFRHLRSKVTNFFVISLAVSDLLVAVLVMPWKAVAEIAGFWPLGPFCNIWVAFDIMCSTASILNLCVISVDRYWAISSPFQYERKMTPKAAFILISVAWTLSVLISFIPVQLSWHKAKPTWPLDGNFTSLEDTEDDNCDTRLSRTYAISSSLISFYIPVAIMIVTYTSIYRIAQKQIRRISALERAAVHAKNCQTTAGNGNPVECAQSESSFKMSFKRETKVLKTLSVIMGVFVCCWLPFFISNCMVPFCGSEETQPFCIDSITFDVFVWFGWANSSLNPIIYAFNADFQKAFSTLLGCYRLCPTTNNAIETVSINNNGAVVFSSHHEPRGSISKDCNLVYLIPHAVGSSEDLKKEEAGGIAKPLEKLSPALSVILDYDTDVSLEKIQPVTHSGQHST
Summary of the method: (§1)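 Rat brain crude synaptic membranes in 20 mM NaHEPES pH 7.5. Ligands: α1 cortex […] 0.4 nM, nonspecific with (-)-NE 100 μM, 30 min at 25 °C. […] D2 striatum [3H]spiperone 0.05 nM with (+)-butaclamol 1 μM, 45 min at 37 °C. S1 cortex [3H]5-HT 1 nM plus glutathione and MgCl2, with 5-HT 10 μM, 20 min at 37 °C. […] Samples filtered on GF/B and counted.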

Mus musculus [4] = species on record: Mus musculus; assay: Gross behavioral effects ascertained in mice; W indicates weak stimulant or depressant activity of little significance.; type: functional, organism-based
Summary of the method: (§2)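 Male Swiss Webster mice, 18–24 g, three per dose, given ip doses of 1, 3, 10, 30, 100 and 300 mg/kg. Observed for gross behavior and held for 4 days. Scored as weak (W), stimulant (S), depressant (D) or convulsant (C).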

[5] = target: D(2) dopamine receptor (Rattus norvegicus) (UniProt P61169); assay: Binding affinity towards dopamine receptor D2 at 1.0 uM concentration; summary of the method: as §1
Sequence of D(2) dopamine receptor (Rattus norvegicus) (P61169 whole entry): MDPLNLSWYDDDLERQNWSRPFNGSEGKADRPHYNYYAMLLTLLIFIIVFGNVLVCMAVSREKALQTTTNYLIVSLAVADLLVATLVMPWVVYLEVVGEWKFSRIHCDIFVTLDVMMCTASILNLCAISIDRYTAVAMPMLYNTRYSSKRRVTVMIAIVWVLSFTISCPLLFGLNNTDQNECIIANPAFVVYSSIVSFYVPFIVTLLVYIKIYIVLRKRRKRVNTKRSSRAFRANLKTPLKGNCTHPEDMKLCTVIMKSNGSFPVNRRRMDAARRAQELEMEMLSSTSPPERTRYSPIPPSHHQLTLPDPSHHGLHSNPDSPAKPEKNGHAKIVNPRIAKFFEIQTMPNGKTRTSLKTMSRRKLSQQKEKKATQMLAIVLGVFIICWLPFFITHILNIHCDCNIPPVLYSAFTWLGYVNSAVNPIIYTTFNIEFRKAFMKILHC

Mus musculus [6] = species on record: Mus musculus; assay: Antagonism of tetrabenazine (TBZ)-induced depression in mice measured for ptosis; type: functional
Summary of the method: (§3)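 Nonfasted male Swiss Webster mice, 18–24 g, ten per dose level and in saline controls. Test compound given ip 30 min before tetrabenazine 32 mg/kg ip; dose expressed as free base. Motor activity and ptosis scored. Control response ≤90% corrected by Abbott's formula.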

[7] = target: Serotonin 1 (5-HT1) receptor (Rattus norvegicus) (UniProt P28564+P30940+P19327+P28565); assay: Binding affinity towards serotonin S1 receptor at 1.0 uM; type: protein assay; summary of the method: as §1
[8] = target: T1, Adrenergic receptor alpha-2 (Rattus norvegicus, UniProt P22086+P19328+P22909); assay: Binding affinity towards alpha-2 adrenergic receptor; type: protein assay
T1 sequence (P22086 whole entry): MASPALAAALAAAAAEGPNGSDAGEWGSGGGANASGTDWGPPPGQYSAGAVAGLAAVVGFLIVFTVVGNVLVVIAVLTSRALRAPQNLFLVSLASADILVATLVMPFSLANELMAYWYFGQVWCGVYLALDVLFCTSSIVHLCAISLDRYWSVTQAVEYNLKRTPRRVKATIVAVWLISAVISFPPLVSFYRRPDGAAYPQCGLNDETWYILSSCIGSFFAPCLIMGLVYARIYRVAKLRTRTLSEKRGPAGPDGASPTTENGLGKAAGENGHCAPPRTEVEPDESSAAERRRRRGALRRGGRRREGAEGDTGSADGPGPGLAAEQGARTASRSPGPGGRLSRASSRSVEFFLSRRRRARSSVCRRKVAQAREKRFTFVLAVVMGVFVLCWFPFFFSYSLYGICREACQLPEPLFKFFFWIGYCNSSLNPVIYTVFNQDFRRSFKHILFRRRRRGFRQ
T1 sequence (P19328 whole entry): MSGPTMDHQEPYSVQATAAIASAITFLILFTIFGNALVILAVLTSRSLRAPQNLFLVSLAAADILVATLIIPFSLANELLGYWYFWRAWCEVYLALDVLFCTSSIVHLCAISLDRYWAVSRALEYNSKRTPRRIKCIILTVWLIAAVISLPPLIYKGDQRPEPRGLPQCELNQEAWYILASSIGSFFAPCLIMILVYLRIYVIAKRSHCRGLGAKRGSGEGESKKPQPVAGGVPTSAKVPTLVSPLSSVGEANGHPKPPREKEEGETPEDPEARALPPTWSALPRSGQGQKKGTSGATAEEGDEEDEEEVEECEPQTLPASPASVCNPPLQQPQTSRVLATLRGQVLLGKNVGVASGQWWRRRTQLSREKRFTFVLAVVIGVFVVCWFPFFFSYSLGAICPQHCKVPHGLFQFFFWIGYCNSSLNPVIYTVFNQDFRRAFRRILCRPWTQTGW
T1 sequence (P22909 whole entry): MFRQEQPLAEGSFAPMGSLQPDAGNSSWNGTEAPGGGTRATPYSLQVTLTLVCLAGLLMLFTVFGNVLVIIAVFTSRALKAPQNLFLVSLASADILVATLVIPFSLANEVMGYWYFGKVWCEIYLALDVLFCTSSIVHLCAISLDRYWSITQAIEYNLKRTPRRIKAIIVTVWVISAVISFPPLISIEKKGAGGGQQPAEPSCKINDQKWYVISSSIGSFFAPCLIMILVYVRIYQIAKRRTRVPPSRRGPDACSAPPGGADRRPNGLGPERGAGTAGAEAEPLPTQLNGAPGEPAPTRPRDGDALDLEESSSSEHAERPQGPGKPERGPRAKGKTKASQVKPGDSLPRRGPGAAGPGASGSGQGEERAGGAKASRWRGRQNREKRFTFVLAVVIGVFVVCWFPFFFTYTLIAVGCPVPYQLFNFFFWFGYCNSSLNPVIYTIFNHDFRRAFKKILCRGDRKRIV

[9] = target: T2, Adrenergic receptor alpha-1 (Rattus norvegicus, UniProt P15823+P23944+P43140); assay: Binding affinity towards alpha-1 adrenergic receptor; type: protein assay
T2 sequence (P15823 whole entry): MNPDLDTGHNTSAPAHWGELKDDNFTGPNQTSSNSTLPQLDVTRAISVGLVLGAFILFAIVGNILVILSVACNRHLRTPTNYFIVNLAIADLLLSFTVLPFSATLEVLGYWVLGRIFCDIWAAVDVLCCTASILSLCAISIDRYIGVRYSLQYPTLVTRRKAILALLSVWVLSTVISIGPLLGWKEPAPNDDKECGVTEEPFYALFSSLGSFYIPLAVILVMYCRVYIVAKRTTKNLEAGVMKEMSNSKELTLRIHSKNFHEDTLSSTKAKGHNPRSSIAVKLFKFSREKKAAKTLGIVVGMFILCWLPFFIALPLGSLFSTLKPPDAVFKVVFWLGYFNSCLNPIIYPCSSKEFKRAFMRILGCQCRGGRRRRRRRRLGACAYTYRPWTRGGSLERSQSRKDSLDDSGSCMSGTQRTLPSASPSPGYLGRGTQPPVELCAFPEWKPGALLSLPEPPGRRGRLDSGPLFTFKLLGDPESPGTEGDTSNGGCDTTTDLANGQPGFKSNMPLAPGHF
T2 sequence (P23944 whole entry): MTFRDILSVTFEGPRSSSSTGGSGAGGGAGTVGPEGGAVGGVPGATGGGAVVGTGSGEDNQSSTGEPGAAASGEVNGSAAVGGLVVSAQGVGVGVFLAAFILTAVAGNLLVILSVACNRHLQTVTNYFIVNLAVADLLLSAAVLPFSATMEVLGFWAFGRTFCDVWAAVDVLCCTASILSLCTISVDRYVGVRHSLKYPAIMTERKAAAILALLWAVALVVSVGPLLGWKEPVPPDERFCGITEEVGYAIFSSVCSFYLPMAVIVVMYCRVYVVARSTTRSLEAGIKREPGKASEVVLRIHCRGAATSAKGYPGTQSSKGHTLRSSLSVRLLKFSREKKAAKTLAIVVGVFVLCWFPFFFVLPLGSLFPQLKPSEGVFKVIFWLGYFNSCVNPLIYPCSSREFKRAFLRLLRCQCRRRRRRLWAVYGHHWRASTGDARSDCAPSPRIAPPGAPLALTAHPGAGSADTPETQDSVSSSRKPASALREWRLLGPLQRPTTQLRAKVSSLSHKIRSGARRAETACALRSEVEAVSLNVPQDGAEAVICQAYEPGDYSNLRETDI
T2 sequence (P43140 whole entry): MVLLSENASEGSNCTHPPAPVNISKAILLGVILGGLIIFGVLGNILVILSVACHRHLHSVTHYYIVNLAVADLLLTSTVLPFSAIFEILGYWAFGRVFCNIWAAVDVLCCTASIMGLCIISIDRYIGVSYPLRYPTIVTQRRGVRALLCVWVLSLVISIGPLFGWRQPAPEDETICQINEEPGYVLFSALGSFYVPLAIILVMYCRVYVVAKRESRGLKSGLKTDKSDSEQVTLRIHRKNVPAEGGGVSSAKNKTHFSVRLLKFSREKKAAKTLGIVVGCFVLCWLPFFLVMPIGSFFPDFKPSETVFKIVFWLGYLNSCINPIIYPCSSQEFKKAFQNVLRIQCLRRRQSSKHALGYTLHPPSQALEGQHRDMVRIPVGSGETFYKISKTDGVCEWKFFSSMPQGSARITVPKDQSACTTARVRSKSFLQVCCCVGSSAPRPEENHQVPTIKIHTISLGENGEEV

D(2) dopamine receptor = D(2) dopamine receptor (Rattus norvegicus, UniProt P61169); assay: Binding affinity towards Dopamine receptor D2
Sequence of D(2) dopamine receptor (P61169 whole entry): as the sequence (P61169 whole entry) above

[10] = target: Serotonin 1 (5-HT1) receptor (Rattus norvegicus, UniProt P28564+P30940+P19327+P28565); assay: Binding affinity towards serotonin S1 receptor; type: protein assay; summary of the method: as §1
Mus musculus [11] = species on record: Mus musculus; assay: Antagonism of tetrabenazine (TBZ)-induced depression measured in mice by motor activity; type: functional; summary of the method: as §3
[12] = target: Adrenergic receptor alpha-1 (Rattus norvegicus) (UniProt P15823+P23944+P43140); assay: Binding affinity towards alpha-1 adrenergic receptor at 1.0 uM concentration; type: protein assay; summary of the method: as §1
[13] = target: Serotonin 2 (5-HT2) receptor (Rattus norvegicus) (UniProt P30994+P08909+P14842); assay: Binding affinity towards 5-hydroxytryptamine 2 receptor at 1.0 uM concentration; type: protein assay; summary of the method: as §1
Sequence of Serotonin 2 (5-HT2) receptor (Rattus norvegicus) (P08909 whole entry, looked up): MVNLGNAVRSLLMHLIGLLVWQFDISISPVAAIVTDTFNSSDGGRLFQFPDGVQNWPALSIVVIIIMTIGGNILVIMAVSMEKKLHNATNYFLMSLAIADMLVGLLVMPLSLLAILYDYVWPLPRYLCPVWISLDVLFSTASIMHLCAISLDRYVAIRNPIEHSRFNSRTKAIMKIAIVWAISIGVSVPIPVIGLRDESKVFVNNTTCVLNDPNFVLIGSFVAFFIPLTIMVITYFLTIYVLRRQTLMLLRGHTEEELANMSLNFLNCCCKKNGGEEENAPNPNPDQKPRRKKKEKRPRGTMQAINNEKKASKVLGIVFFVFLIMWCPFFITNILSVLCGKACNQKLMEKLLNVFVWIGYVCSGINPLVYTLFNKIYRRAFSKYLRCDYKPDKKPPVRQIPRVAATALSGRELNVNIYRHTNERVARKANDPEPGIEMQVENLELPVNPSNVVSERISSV
Sequence of Serotonin 2 (5-HT2) receptor (Rattus norvegicus) (P14842 whole entry, looked up): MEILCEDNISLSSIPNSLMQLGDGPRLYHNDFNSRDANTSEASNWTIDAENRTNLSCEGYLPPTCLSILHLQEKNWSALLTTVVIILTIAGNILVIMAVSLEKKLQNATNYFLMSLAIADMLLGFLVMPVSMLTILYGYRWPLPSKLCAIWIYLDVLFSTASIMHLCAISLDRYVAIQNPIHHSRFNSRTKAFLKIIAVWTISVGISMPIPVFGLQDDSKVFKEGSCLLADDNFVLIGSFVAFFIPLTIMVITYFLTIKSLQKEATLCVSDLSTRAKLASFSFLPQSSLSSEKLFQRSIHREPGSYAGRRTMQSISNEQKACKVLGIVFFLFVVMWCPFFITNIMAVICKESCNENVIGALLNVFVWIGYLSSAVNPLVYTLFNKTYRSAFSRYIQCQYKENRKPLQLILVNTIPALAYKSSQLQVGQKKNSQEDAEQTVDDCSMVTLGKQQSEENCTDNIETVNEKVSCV
Sequence of Serotonin 2 (5-HT2) receptor (Rattus norvegicus) (P30994 whole entry, looked up): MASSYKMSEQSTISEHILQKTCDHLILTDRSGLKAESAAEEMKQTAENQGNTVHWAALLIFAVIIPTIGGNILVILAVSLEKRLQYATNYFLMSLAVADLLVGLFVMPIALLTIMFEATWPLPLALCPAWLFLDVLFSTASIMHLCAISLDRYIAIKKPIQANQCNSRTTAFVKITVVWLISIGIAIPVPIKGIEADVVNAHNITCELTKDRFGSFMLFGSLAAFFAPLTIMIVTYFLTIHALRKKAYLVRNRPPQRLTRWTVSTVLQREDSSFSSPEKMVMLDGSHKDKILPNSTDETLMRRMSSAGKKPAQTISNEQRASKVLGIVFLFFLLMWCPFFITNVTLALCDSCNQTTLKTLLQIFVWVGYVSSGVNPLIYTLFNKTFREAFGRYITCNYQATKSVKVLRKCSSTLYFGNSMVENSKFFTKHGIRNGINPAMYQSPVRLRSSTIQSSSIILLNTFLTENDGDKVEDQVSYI

[14] = target: Norepinephrine transporter (Rattus norvegicus, UniProt Q9WTR4); assay: Inhibition of uptake of tritiated norepinephrine (NE) in rat synaptosomes; type: subcellular, Brain
Sequence of Norepinephrine transporter (Q9WTR4 whole entry): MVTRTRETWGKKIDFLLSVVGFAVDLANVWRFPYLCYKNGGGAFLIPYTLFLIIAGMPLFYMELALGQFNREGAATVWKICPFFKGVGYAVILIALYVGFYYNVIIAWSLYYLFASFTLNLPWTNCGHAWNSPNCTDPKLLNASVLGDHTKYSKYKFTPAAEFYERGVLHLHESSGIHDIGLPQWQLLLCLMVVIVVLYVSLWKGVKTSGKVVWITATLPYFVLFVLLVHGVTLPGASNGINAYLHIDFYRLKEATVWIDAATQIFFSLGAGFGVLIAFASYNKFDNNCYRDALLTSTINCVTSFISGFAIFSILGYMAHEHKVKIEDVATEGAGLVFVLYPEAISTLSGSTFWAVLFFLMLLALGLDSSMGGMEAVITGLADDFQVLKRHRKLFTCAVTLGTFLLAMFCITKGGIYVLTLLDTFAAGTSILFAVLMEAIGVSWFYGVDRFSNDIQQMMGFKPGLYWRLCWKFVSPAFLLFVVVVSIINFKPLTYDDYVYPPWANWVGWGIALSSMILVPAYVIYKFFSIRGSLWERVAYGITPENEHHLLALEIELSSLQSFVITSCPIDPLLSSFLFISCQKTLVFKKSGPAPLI

Mus musculus [15] = species on record: Mus musculus; assay: Gross behavioral effects ascertained in mice; S indicates significant stimulant properties.; type: functional, organism-based; summary of the method: as §2
[16] = target: Sodium-dependent dopamine transporter (Rattus norvegicus, UniProt P23977); assay: Inhibition of the uptake of tritiated dopamine (DA) in rat synaptosomes; type: subcellular, Brain
Sequence of Sodium-dependent dopamine transporter (P23977 whole entry): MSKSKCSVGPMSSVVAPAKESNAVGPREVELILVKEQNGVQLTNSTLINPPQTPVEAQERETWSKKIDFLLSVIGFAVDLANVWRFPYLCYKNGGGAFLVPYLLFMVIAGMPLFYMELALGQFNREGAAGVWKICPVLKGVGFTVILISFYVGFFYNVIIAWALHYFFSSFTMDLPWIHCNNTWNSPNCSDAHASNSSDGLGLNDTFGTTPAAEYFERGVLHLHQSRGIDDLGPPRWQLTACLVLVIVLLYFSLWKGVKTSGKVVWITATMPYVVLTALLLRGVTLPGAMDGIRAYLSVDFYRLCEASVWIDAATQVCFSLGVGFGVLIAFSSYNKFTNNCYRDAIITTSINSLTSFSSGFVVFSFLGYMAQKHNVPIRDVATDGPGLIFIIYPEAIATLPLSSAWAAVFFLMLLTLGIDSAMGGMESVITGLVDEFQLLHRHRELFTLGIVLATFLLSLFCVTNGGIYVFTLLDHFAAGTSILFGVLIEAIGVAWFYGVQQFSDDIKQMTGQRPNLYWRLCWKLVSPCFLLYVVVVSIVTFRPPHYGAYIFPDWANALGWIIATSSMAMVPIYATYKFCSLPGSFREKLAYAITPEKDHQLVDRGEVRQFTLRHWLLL

| inhibition [1] | inhibition [2] | inhibition [3] | inhibition [5] | Ki [8] | Compound | inhibition (Rattus norvegicus) | behavior (Mus musculus [4]) | ED50 (Mus musculus [6]; Mus musculus, read-out: ED50) | Ki [10] | also measured |
| --- | --- | --- | --- | --- | --- | --- | --- | --- | --- | --- |
| 7% | 1% | 17% |  |  | FC(F)(F)c1cccc([C@@H]2CN3CCC[C@@H]3c3ccccc32)c1 (stereo in doubt; 37b) | 16% | Partial stimulant |  |  |  |
|  |  |  |  | 750 nM | c1ccc([C@@H]2CN3CCC[C@@H]3c3ccccc32)cc1 (stereo in doubt; 7b) |  |  |  | > 10000 nM | ED50 (Mus musculus [6]): 0.07 mg/kg; Ki [9]: 172 nM; pKi (D(2) dopamine receptor): 6.06; ED50 (Mus musculus [11]): 0.34 mg/kg |

Continued, molecule first:

| Compound | inhibition [1] | inhibition [2] | inhibition [3] | inhibition [5] | Ki [8] | inhibition (Rattus norvegicus) | behavior (Mus musculus [4]) | ED50 (Mus musculus [6]; Mus musculus, read-out: ED50) | Ki [10] | also measured |
| --- | --- | --- | --- | --- | --- | --- | --- | --- | --- | --- |
| CSc1ccc([C@@H]2CN3CCC[C@@H]3c3ccccc32)cc1 (stereo in doubt; 48b) |  |  | 24% | 4% |  | 10% |  |  |  |  |
| CN(C)CCCN1c2ccccc2CCc2ccccc21 [IMIPRAMINE] |  |  |  | 63% | 4900 nM |  |  | 0.78 mg/kg |  | inhibition [7]: 15% |
| Clc1ccccc1[C@@H]1CN2CCC[C@@H]2c2ccccc21 (stereo in doubt; 24b) | 12% | 6% |  |  |  | 16% | Partial stimulant |  |  |  |
| Clc1ccc([C@@H]2CN3CCC[C@@H]3c3ccccc32)cc1Cl |  | 9% |  | 37% | 990 nM |  |  | 0.14 mg/kg | 465 nM | inhibition [12]: 33%; inhibition [13]: 24%; pKi [14]: 9.17; behavior (Mus musculus [15]): Stimulant; ED50 (Mus musculus [11]; Mus musculus, read-out: ED50): 0.39 mg/kg; pKi [16]: 9.00 |
